Test results: ChEMBL document CHEMBL4196056, “Zirconium catalyzed synthesis of 2-arylidene Indan-1,3-diones and evaluation of their inhibitory activity against NS2B-NS3 WNV protease” (Eur J Med Chem, 2018)
Activity calls are given as the source filed them. The rule behind the calls is not given here.

How the values were obtained:
West Nile virus [1] = test: Inhibition of recombinant West Nile virus NS2B-NS3 protease at 16 umol/L using pERTKR-AMC as substrate preincubated for 30 mins followed by substrate addition by fluorescence assay
Summary of the method: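 Single-point screen of purified, pre-activated recombinant WNV NS2B-NS3 at 1 ng µL-1 final, in 50 mmol L-1 Tris with 30% glycerol, pH 9.5, and 1% DMSO final. Enzyme and compound (16 µmol L-1 final) were held 30 min at 21-22 °C before pERTKR-AMC was added. Fluorescence (ex 360/em 460 nm) was read continuously, with buffer/DMSO as negative control. Triplicate wells in three independent experiments; one-way ANOVA.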

[2] = Selectivity index, ratio of CC50 for African green monkey Vero cells to EC50 for Dengue virus 4 infected in African green monkey Vero cells; format: toxicity; details: Vero cells infected with Dengue virus 4, read-out: Ratio CC50/EC50
Summary of the method: (§1)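 Selectivity index calculated as CC50 from the 24 h Vero MTT assay divided by EC50 from the virucidal plaque-reduction assay for each DENV serotype.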

West Nile virus [3] = test: (§2) Inhibition of recombinant West Nile virus NS2B-NS3 protease using pERTKR-AMC as substrate preincubated for 30 mins followed by substrate addition by fluorescence assay
Summary of the method: (§3)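 Same protease format (1 ng µL-1 enzyme, Tris/30% glycerol pH 9.5, 30 min preincubation at 21-22 °C, pERTKR-AMC, ex 360/em 460 nm). Eight inhibitor concentrations spanning 66-0.5 µmol L-1 were tested, with reads every 30 s for 5 min. Triplicate wells in three independent experiments; IC50 from four-parameter nonlinear regression (Hill slope).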

[4] = as §2; summary of the method: as §3
[5] = Cytotoxicity against African green monkey Vero cells after 24 hrs by MTT assay; format: cell-based; details: chlorocebus sabaeus
Summary of the method: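 Vero cells (5 x 10^4/well) were exposed for 24 h at 37 °C to eight concentrations (4-1000 µmol L-1) in MEM with 2% FBS and 1% DMSO. MTT was added for 4 h, formazan was dissolved in DMSO, and absorbance was read at 550 nm. CC50 was derived by curve fitting.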

dengue virus type 4 = test: Antiviral activity against Dengue virus 4 infected in African green monkey Vero cells assessed as decrease in viral infection preincubated for 1 hr followed by cell addition and subsequent incubation for 1 hr and measured after 5 to 6 days by crystal violet staining-based assay; format: functional, organism-based
Summary of the method: (§4)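 Virucidal plaque-reduction format. Virus suspension (50-100 PFU) was mixed 1:1 with compound at 3, 6, 12, 25, 50 or 100 µmol L-1 and held 1 h at 37 °C. The mixture went onto Vero monolayers (8 x 10^5 cells/well) for 1 h adsorption with shaking, then a 3% CMC overlay in 2x DMEM with 2% FBS for 5-6 days. Cells were formaldehyde-fixed and crystal violet-stained, plaques were counted, and EC50 came from nonlinear regression.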

dengue virus type 1 = test: Antiviral activity against Dengue virus 1 infected in African green monkey Vero cells assessed as decrease in viral infection preincubated for 1 hr followed by cell addition and subsequent incubation for 1 hr and measured after 5 to 6 days by crystal violet staining-based assay; format: functional, organism-based; summary of the method: as §4
dengue virus type 2 = test: Antiviral activity against Dengue virus 2 infected in African green monkey Vero cells assessed as decrease in viral infection preincubated for 1 hr followed by cell addition and subsequent incubation for 1 hr and measured after 5 to 6 days by crystal violet staining-based assay; format: functional, organism-based; summary of the method: as §4
[6] = Selectivity index, ratio of CC50 for African green monkey Vero cells to EC50 for Dengue virus 3 infected in African green monkey Vero cells; format: toxicity; details: Vero cells infected with Dengue virus 3, read-out: Ratio CC50/EC50; summary of the method: as §1
dengue virus type 3 = test: Antiviral activity against Dengue virus 3 infected in African green monkey Vero cells assessed as decrease in viral infection preincubated for 1 hr followed by cell addition and subsequent incubation for 1 hr and measured after 5 to 6 days by crystal violet staining-based assay; format: functional, organism-based; summary of the method: as §4
[7] = Non-competitive inhibition of recombinant West Nile virus NS2B-NS3 protease using pERTKR-AMC as substrate preincubated for 30 mins followed by substrate addition by Lineweaver-Burk plot analysis
Summary of the method: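 Kinetic series with WNV protease at 37.04 nmol L-1 (1 ng µL-1), inhibitor at 2, 4 and 8 µmol L-1, and pERTKR-AMC at five levels ([…] as printed). Fluorescence was read every 30 s in triplicate wells, and velocities (RFU/min) were computed for each substrate/inhibitor pair. Ki came from nonlinear enzyme-kinetics regression.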

[8] = Selectivity index, ratio of CC50 for African green monkey Vero cells to EC50 for Dengue virus 1 infected in African green monkey Vero cells; format: toxicity; details: Vero cells infected with Dengue virus 1, read-out: Ratio CC50/EC50; summary of the method: as §1
[9] = Selectivity index, ratio of CC50 for African green monkey Vero cells to EC50 for Dengue virus 2 infected in African green monkey Vero cells; format: toxicity; details: Vero cells infected with Dengue virus 2, read-out: Ratio CC50/EC50; summary of the method: as §1

SMILES: O=C1C(=Cc2ccc([N+](=O)[O-])cc2)C(=O)c2ccccc21
- inhibition (West Nile virus [1]): inactive

SMILES: O=C1C(=Cc2ccco2)C(=O)c2ccccc21
- inhibition (West Nile virus [1]): inactive

SMILES: COc1cc(C=C2C(=O)c3ccccc3C2=O)cc(OC)c1O
- inhibition (West Nile virus [1]): Active

SMILES: O=C1C(=Cc2ccc(F)cc2)C(=O)c2ccccc21
- inhibition (West Nile virus [1]): inactive

SMILES: COc1ccc(C=C2C(=O)c3ccccc3C2=O)cc1O
- inhibition (West Nile virus [1]): Active

SMILES: O=C1C(=Cc2ccc(O)cc2)C(=O)c2ccccc21
- selectivity ratio [2]: 2
- inhibition (West Nile virus [3]): Dose-dependent effect
- IC50 [4]: 11 µM
- CC50 at 24 h [5]: 89.7 µM
- EC50 (dengue virus type 4): 55.9 µM
- EC50 (dengue virus type 1): 46.6 µM
- EC50 (dengue virus type 2): 39.2 µM
- selectivity ratio [6]: 4
- EC50 (dengue virus type 3): 21 µM
- Ki [7]: 12.3 µM
- selectivity ratio [8]: 2
- inhibition (West Nile virus [1]): 41%
- selectivity ratio [9]: 2

SMILES: N#Cc1ccc(C=C2C(=O)c3ccccc3C2=O)cc1
- inhibition (West Nile virus [1]): inactive

SMILES: COc1ccc(C=C2C(=O)c3ccccc3C2=O)cc1
- inhibition (West Nile virus [1]): inactive

SMILES: O=C1C(=Cc2ccc(Br)cc2)C(=O)c2ccccc21
- inhibition (West Nile virus [1]): inactive

SMILES: O=C1C(=Cc2ccc(O)c(O)c2)C(=O)c2ccccc21
- selectivity ratio [2]: 9
- inhibition (West Nile virus [3]): Dose-dependent effect
- IC50 [4]: 3 µM
- CC50 at 24 h [5]: 268 µM
- EC50 (dengue virus type 4): 29.9 µM
- EC50 (dengue virus type 1): 7.97 µM
- EC50 (dengue virus type 2): 20.4 µM
- selectivity ratio [6]: 147
- EC50 (dengue virus type 3): 1.82 µM
- Ki [7]: 1.25 µM
- selectivity ratio [8]: 34
- inhibition (West Nile virus [1]): 100%
- selectivity ratio [9]: 13

SMILES: O=C1C(=Cc2ccccc2)C(=O)c2ccccc21
- inhibition (West Nile virus [1]): inactive

SMILES: O=C1C(=Cc2ccc3c(c2)OCO3)C(=O)c2ccccc21
- inhibition (West Nile virus [1]): inactive

SMILES: COc1ccc(C=C2C(=O)c3ccccc3C2=O)cc1OC
- inhibition (West Nile virus [1]): inactive

SMILES: COc1cc(C=C2C(=O)c3ccccc3C2=O)cc(OC)c1OC
- inhibition (West Nile virus [1]): inactive

SMILES: CN(C)c1ccc(C=C2C(=O)c3ccccc3C2=O)cc1
- inhibition (West Nile virus [1]): inactive

SMILES: COc1cc(C=C2C(=O)c3ccccc3C2=O)ccc1O
- inhibition (West Nile virus [1]): Active
